How the values were obtained:
Assay type in all cases: cell-based
[1] = Cytotoxicity against human P4R5 MAGI cells after 2 hrs by MTT assay
Procedure, shortened: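 Cytotoxicity to target cells by MTT assay, giving CC50 (50% toxic concentration). Run in triplicate (n = 3).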

[2] = Inhibition of HIV1 3B […] reverse transcriptase infected in human P4R5 MAGI cells assessed as reduction in viral infection after 2 hrs by Galacto-Star beta-galactosidase reporter gene assay; details: Human immunodeficiency virus 1, 3B
Procedure, shortened: (§1)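 Single-round infection against cell-free virus: compounds, virus and target cells incubated together 2 h, cells washed, then cultured a further 48 h. Infection read as HIV-LTR-driven galactosidase expression; EC50 = 50% effective concentration. Line 2 uses the X4 (lymphocytotropic) strain, line 3 the R5 (monocytotropic) strain. DMSO served as negative control and dextran sulfate as positive control. Triplicate (n = 3).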

[3] = Inhibition of HIV1 BaL […] reverse transcriptase infected in human P4R5 MAGI cells assessed as reduction in viral infection after 2 hrs by Galacto-Star beta-galactosidase reporter gene assay; details: Human immunodeficiency virus 1, BaL; procedure, shortened: as §1

SMILES: Cc1cn([C@H]2C[C@H](F)[C@@H](COC(=O)CCCCCCCCCCCCC(=O)OC[C@@H]3O[C@H](n4ccc(N)nc4=O)CS3)O2)c(=O)[nH]c1=O
- CC50 at 2 h [1]: > 43 µM
- EC50 [2]: 0.1 µM
- EC50 [3]: 0.07 µM

SMILES: Cc1cn([C@H]2C[C@H](F)[C@@H](COC(=O)CCC(=O)OC[C@H]3O[C@@H](n4cc(C)c(=O)[nH]c4=O)C[C@@H]3F)O2)c(=O)[nH]c1=O
- CC50 at 2 h [1]: > 175 µM
- EC50 [2]: 3.7 µM
- EC50 [3]: 3 µM

SMILES: Cc1cn([C@H]2C[C@H](N=[N+]=[N-])[C@@H](COC(=O)CCC(=O)OC[C@@H]3O[C@H](n4ccc(N)nc4=O)CS3)O2)c(=O)[nH]c1=O
- CC50 at 2 h [1]: > 173 µM
- EC50 [2]: 16.1 µM
- EC50 [3]: 19.2 µM

SMILES: Cc1cn([C@H]2C[C@H](N=[N+]=[N-])[C@@H](COC(=O)CCC(=O)OC[C@H]3O[C@@H](n4cc(C)c(=O)[nH]c4=O)C[C@@H]3N=[N+]=[N-])O2)c(=O)[nH]c1=O
- CC50 at 2 h [1]: > 162 µM
- EC50 [2]: 14 µM
- EC50 [3]: 68.1 µM

SMILES: Cc1cn([C@H]2C[C@H](N=[N+]=[N-])[C@@H](COC(=O)CCC(=O)OC[C@H]3O[C@@H](n4cc(C)c(=O)[nH]c4=O)C[C@@H]3F)O2)c(=O)[nH]c1=O
- CC50 at 2 h [1]: > 168 µM
- EC50 [2]: 14.7 µM
- EC50 [3]: 17.5 µM

SMILES: Nc1ccn([C@@H]2CS[C@H](COC(=O)CCCCCCCCCCCCC(=O)OC[C@@H]3O[C@H](n4cc(F)c(N)nc4=O)CS3)O2)c(=O)n1
- CC50 at 2 h [1]: > 43 µM
- EC50 [2]: 0.18 µM
- EC50 [3]: 0.073 µM

SMILES: Cc1cn([C@H]2C[C@H](N=[N+]=[N-])[C@@H](COC(=O)CCCCCCC(=O)OC[C@H]3O[C@@H](n4cc(C)c(=O)[nH]c4=O)C[C@@H]3N=[N+]=[N-])O2)c(=O)[nH]c1=O
- CC50 at 2 h [1]: > 148 µM
- EC50 [2]: 0.2 µM
- EC50 [3]: < 0.15 µM

SMILES: Cc1cn([C@H]2C[C@H](N=[N+]=[N-])[C@@H](CO)O2)c(=O)[nH]c1=O [ZIDOVUDINE]
- CC50 at 2 h [1]: > 374 µM
- EC50 [2]: 34.4 µM
- EC50 [3]: 129 µM

SMILES: Nc1nc(=O)n([C@@H]2CS[C@H](CO)O2)cc1F [EMTRICITABINE]
- CC50 at 2 h [1]: > 200 µM
- EC50 [2]: 1.9 µM
- EC50 [3]: 0.7 µM

SMILES: Cc1cn([C@H]2C[C@H](F)[C@@H](CO)O2)c(=O)[nH]c1=O [ALOVUDINE]
- CC50 at 2 h [1]: > 410 µM
- EC50 [2]: 0.8 µM
- EC50 [3]: 3.3 µM

SMILES: Cc1cn([C@H]2C[C@H](F)[C@@H](COC(=O)CCCCCCC(=O)OC[C@H]3O[C@@H](n4cc(C)c(=O)[nH]c4=O)C[C@@H]3F)O2)c(=O)[nH]c1=O
- CC50 at 2 h [1]: > 160 µM
- EC50 [2]: 0.4 µM
- EC50 [3]: 0.5 µM

SMILES: Cc1cn([C@H]2C[C@H](F)[C@@H](COC(=O)CCC(=O)OC[C@@H]3O[C@H](n4ccc(N)nc4=O)CS3)O2)c(=O)[nH]c1=O
- CC50 at 2 h [1]: > 180 µM
- EC50 [2]: 44.5 µM
- EC50 [3]: 42.2 µM

SMILES: Cc1cn([C@H]2C[C@H](F)[C@@H](COC(=O)CCCCCCCCCCCCC(=O)OC[C@@H]3O[C@H](n4cc(F)c(N)nc4=O)CS3)O2)c(=O)[nH]c1=O
- CC50 at 2 h [1]: > 42 µM
- EC50 [2]: 0.047 µM
- EC50 [3]: 0.075 µM

SMILES: Nc1ccn([C@@H]2CS[C@H](COC(=O)CCCCCCC(=O)OC[C@@H]3O[C@H](n4ccc(N)nc4=O)CS3)O2)c(=O)n1
- CC50 at 2 h [1]: > 168 µM
- EC50 [2]: 26.6 µM
- EC50 [3]: 4.7 µM

SMILES: Nc1ccn([C@@H]2CS[C@H](CO)O2)c(=O)n1 [LAMIVUDINE]
- CC50 at 2 h [1]: 80.3 µM
- EC50 [2]: 32.7 µM
- EC50 [3]: 11.3 µM

SMILES: Cc1cn([C@H]2C[C@H](F)[C@@H](COC(=O)CCCCCCCCCCCCC(=O)O)O2)c(=O)[nH]c1=O
- CC50 at 2 h [1]: > 61 µM
- EC50 [2]: 1.8 µM
- EC50 [3]: 0.55 µM

— ChEMBL document CHEMBL4014299, “Synthesis and anti-HIV activities of unsymmetrical long chain dicarboxylate esters of dinucleoside reverse transcriptase inhibitors” (Bioorg Med Chem Lett, 2017)
